# Key:
# [1] = molecular target: T1, Adenosine receptor A2b (Homo sapiens, UniProt P29275); assay: Displacement of [3H]ZM241385 from human adenosine A2b receptor expressed in HEK cells; type: cell-based, HEK293
# T1 sequence (P29275 whole entry): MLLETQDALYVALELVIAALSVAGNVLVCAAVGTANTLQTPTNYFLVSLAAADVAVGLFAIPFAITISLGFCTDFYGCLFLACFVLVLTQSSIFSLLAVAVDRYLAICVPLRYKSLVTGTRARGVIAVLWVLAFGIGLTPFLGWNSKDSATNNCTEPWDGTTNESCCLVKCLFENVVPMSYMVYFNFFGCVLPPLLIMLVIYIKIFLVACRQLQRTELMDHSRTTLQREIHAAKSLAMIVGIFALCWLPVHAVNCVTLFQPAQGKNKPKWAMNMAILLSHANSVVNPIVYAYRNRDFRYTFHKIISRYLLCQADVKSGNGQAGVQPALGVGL
# [2] = molecular target: Adenosine receptors; A1 & A2b (Homo sapiens) (UniProt P30542+P29275); assay: Selectivity for human adenosine A2b receptor over adenosine A1 receptor; type: protein assay
# [3] = molecular target: T2, Adenosine receptor A3 (Homo sapiens, UniProt P0DMS8); assay: Displacement of [125I]AB-MECA from human adenosine A3 receptor expressed in CHO cells; type: cell-based
# T2 sequence (P0DMS8 whole entry): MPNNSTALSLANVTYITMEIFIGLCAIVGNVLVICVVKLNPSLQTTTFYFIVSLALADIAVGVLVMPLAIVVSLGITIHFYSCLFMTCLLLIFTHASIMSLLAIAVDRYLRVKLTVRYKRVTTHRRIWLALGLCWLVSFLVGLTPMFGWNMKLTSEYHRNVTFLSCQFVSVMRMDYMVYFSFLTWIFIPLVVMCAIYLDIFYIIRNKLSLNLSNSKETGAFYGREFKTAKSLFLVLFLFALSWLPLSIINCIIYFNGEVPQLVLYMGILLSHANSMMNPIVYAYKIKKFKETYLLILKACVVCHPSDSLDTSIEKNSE
# Summary of the method: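 Membranes from CHO cells stably expressing human A3 receptor, prepared like the A2B membranes. Incubated 90 min at 25 °C with gentle agitation, then filtered and washed 4× in ice-cold TM buffer. Nonspecific binding was defined with 1 µM IB-MECA.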
# [4] = molecular target: T3, Adenosine receptor A1 (Homo sapiens, UniProt P30542); assay: Displacement of [3H]CPX from human adenosine A1 receptor expressed in CHO cells
# T3 sequence (P30542 whole entry): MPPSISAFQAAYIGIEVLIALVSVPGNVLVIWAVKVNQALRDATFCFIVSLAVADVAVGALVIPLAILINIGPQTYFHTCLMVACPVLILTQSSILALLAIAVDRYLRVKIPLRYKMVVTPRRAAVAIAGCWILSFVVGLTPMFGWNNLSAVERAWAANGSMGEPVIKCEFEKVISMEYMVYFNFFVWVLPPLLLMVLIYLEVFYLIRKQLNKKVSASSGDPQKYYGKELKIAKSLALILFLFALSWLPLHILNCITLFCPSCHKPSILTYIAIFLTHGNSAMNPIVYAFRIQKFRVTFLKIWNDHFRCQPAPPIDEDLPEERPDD
# [5] = molecular target: Adenosine receptor A2a (Homo sapiens, UniProt P29274); assay: Displacement of [3H]ZM-241385 from human adenosine A2a receptor expressed in HEK cells; type: cell-based, HEK293
# [6] = molecular target: Adenosine receptors; A2b & A3 (Homo sapiens) (UniProt P29275+P0DMS8); assay: Selectivity for human adenosine A2b receptor over adenosine A3 receptor; type: protein assay
# [7] = molecular target: Adenosine A2 receptor (Homo sapiens) (UniProt P29275+P29274); assay: Selectivity for human adenosine A2b receptor over adenosine A2a receptor; type: protein assay
# Chain of Adenosine receptor A2a (P29274 whole entry): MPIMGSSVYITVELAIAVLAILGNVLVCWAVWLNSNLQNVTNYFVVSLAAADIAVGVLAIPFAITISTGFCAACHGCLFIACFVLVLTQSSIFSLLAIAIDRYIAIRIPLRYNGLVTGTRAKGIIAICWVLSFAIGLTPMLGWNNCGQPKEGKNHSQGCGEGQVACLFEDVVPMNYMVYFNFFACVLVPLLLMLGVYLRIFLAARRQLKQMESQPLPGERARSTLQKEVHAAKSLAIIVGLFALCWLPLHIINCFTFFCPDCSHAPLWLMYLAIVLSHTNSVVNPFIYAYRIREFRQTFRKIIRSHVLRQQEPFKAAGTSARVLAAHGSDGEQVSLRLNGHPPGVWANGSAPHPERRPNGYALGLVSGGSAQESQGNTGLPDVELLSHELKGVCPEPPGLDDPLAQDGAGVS
Ki [1] [nM],Ratio Ki [2],Ki [3] [nM],Ki [4] [nM],Ki [5] [nM],Ratio Ki [6],Ratio Ki [7],Structure (SMILES)
–,–,> 1000,> 1000,> 1000,–,–,CCCn1c(=O)c2[nH]c(-c3cc(NC(=O)Cc4ccc(OC)c(OC)c4)nn3C)nc2n(CCC)c1=O
14,12,150,170,400,10,27,CCCn1c(=O)c2[nH]c(-c3cnn(Cc4cccc(C(F)(F)F)c4)c3)nc2n(CCC)c1=O
11,7,170,76,290,15,26,CCCn1c(=O)c2[nH]c(-c3cnn(Cc4ccccc4)c3)nc2n(CCC)c1=O
58,9,–,530,870,–,13,CCCn1c(=O)c2nc(-c3cnn(Cc4cccc(Cl)c4F)c3)[nH]c2n(CCC)c1=O

# The next lines start with the compound.
Structure (SMILES),Ki [1] [nM],Ratio Ki [2],Ki [3] [nM],Ki [4] [nM],Ki [5] [nM],Ratio Ki [6],Ratio Ki [7]
CCCn1c(=O)c2nc(-c3cnn(Cc4cc(C(F)(F)F)ccc4Cl)c3)[nH]c2n(CCC)c1=O,22,54,2800,1200,1400,129,63
CCCn1c(=O)c2[nH]c(-c3cnn(Cc4cccc(F)c4)c3)nc2n(CCC)c1=O,14,13,56,170,230,4,18
CCCn1c(=O)c2[nH]c(-c3cn[nH]c3)nc2n(CCC)c1=O,9,–,23,20,230,–,–
Cn1c(=O)c2nc(-c3cnn(Cc4cccc(C(F)(F)F)c4)c3)[nH]c2n(C)c1=O,1,990,1000,990,690,1000,690
CCCn1c(=O)c2nc(-c3cn[nH]c3)[nH]c2n(CCC)c1=O,–,2,–,–,–,2,23
CCn1c(=O)c2nc(-c3cnn(Cc4cccc(C(F)(F)F)c4)c3)[nH]c2n(CC)c1=O,13,44,–,570,450,–,34
CCCn1c(=O)c2nc(-c3cnn(CCCc4ccccc4)c3)[nH]c2n(CCC)c1=O,100,0.7,–,77,220,–,2
CCCn1c(=O)c2nc(-c3cnn(Cc4ccc(Cl)cc4)c3)[nH]c2n(CCC)c1=O,18,0.5,–,7,88,–,4

# From ChEMBL document CHEMBL1148648, “Novel 1,3-disubstituted 8-(1-benzyl-1H-pyrazol-4-yl) xanthines: high affinity and selective A2B adenosine receptor antagonists” (J Med Chem, 2006)
